Shown are actives, neighbours in structure and some others; about 2.3% of the full set was active somewhere.
ADAM10 inh: human ADAM10 inhibitors, primary screen, biochemical, QFRET, HTS | recombinant ADAM10, EDANS/DABCYL FRET peptide cleavage, 3 h | inhibition, % at 7 µM | 370,000 compounds, 0.62% hits | AID 720582, 2013;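 active = inhibition above a per-campaign cutoff equal to the mean of compounds falling between control-based bounds plus 3 SD, cut at about 20% in these data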
Target sequence (O14672 214-748 limits assumed): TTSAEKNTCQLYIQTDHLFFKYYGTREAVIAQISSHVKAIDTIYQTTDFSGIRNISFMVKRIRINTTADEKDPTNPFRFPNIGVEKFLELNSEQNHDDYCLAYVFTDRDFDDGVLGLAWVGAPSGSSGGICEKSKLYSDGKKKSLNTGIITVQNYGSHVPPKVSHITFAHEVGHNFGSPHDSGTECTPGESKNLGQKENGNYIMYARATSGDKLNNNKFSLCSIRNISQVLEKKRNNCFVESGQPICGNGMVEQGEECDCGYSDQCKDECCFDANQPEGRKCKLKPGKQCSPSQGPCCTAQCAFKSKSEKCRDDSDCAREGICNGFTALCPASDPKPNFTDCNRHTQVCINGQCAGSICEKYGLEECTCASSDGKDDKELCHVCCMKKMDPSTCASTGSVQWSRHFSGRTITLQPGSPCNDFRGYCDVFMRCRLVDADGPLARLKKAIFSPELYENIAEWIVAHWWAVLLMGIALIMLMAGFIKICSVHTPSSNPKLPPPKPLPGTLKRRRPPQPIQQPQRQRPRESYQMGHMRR
Tn6 DDE FP: inhibitors of Tn6 peptide binding to fibrin DD(E), primary screen, biochemical, fluorescence polarization, human fibrin, Tn6 probe | Fibrinogen beta chain (Homo sapiens), P02675 | Fibrin DD(E) TRITC-Tn6 fluorescence polarization displacement | inhibition, % at 8.3 µM | 370,000 compounds, 0.21% hits;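 active = inhibition above a per-campaign cutoff: mean of compounds within control limits plus 3 SD, cut at about 15% in these data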
PLCb3 inh: human PLC-beta3 inhibitors, primary screen, biochemical, fluorescence; 1-phosphatidylinositol 4,5-bisphosphate phosphodiesterase beta-3 (Homo sapiens), Q01970; 370,000 compounds, 0.18% hits; AID 720704, 2013; Purified PLC-beta3, fluorogenic substrate; inhibition, % at 12.2 µM; in the data active = inhibition above about 11%
ADAM17 inh: ADAM17 inhibitors, primary screen, biochemical, QFRET; inhibition, % at 6.95 µM; Disintegrin and metalloproteinase domain-containing protein 17 (Homo sapiens), P78536; 370,000 compounds, 0.83% hits; recombinant ADAM17, EDANS/DABCYL FRET peptide cleavage;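 active = inhibition above the mean of compounds lying between control limits plus 3 SD, set per campaign, cut at about 8.5% in these data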
PLCg1 inh: PLC-gamma1 enzyme inhibitors, primary screen, biochemical, fluorescence, purified enzyme; inhibition, % at 12.2 µM; fluorogenic substrate; 370,000 compounds, 0.84% hits; in the data active = inhibition above about 9.5%
Tn7 DDE FP: inhibitors of Tn7 peptide binding to fibrin DD(E), primary screen, biochemical, fluorescence polarization, human fibrin, Tn7 probe | FP displacement of FITC-Tn7 peptide from fibrin DD(E); 0% = median of compound wells per plate | inhibition, % at 8.3 µM | 370,000 compounds, 0.13% hits;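 active = inhibition above the mean of compounds falling within the control limits plus 3 SD of them, cut at about 14% in these data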
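Test system – human fibrin DD(E) · Times – 10 min preincubation, 3 h with tracer, room temperature · Detection – fluorescence polarization of the labelled Tn7 tracer · Measure – percent inhibition normalized to high-control wells · Benchmarks – high control wells with 10 µM unlabelled Aha-Tn7 peptide (full inhibition) · Repeats – singlicate testing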
DDE Tn7 confirm: inhibitors of Tn7 peptide binding to fibrin DD(E), confirmation, biochemical, fluorescence polarization, human fibrin, Tn7 probe. AID 720628, 2013. inhibition, % at 8.3 µM. FP displacement of TRITC-Tn7 peptide from DD(E); 0% set at plate's compound-well median. 460 compounds, 5% hits. shares compounds with Tn7 DDE FP;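 active = inhibition above the campaign cutoff, the mean of compounds within control limits plus 3 SD, cut at about 14% in these data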;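 also: displacers lower polarization since freed probe rises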
Tn7 DDE ctr: counter-screen hit for Tn7 peptide-fibrin DD(E) binding disruption; 460 compounds, 3% hits; shares compounds with Tn7 DDE FP; AID 720633; TRITC-Tn7 probe displacement, fluorescence polarization; inhibition, % at 8.3 µM;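 active = inhibition above the cutoff, the mean of compounds lying between the control bounds plus 3 SD of those compounds, cut at about 17% in these data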
Numbers stand for hits; 0 = inactive; - = no result shown.

SMILES | ADAM10 inh | Tn6 DDE FP | PLCb3 inh | ADAM17 inh | PLCg1 inh | Tn7 DDE FP | DDE Tn7 confirm | Tn7 DDE ctr
O=C(Nc1ccccc1Cl)c1cc(C2CCCN(C(=O)c3ccccc3)C2)on1 (centres undefined) | 0 | 0 | 11 | 0 | 0 | 0 | - | -
Cc1ccccc1C(=O)N1CCC(C(=O)NC2CCCCCC2)CC1 | 0 | 0 | 0 | 0 | 0 | 0 | - | -
CCN(CC)C(=O)N1CCN(C)CC1 | 0 | 0 | 0 | 0 | 0 | 15 | 0 | 0
Cc1cc(NS(=O)(=O)c2ccc(NC(=O)Cc3ccc([N+](=O)[O-])cc3)cc2)no1 | 0 | 0 | 0 | 0 | 0 | 13.8 | 0 | 0
CC(C)(C)OC(=O)NCc1ccccc1/C=C/S(=O)(=O)NCCc1ccccc1 | 0 | 0 | 0 | 0 | 0 | 0 | - | -
COc1ccc(CCNS(=O)(=O)c2ccc(OC)cc2)cc1 | 0 | 0 | 0 | 0 | 0 | 0 | - | -
COC(=O)/C=C/C(=O)Nc1cccc(C(F)(F)F)c1 | 0 | 0 | 0 | 0 | 0 | 14.0 | 0 | 0
C=CCn1c(SCc2ccc(C(=O)Nc3nccs3)cc2)nnc1-c1ccc(C)c(Cl)c1 | 0 | 0 | 0 | 8.8 | 0 | 0 | - | -
O=C(NC(=S)NC1CCSC1=O)c1ccccc1Cl (centres undefined) | 0 | 0 | 0 | 0 | 0 | 15 | 0 | 0
COc1ccc(N2CCN(CCCNC(=O)CCOC(C)(C)C)CC2)cc1 | 0 | 0 | 0 | 0 | 0 | 0 | - | -
CCOc1ccc(-c2cc(C(=O)OC)c3n(c2=O)CCC3)cc1 | 0 | 0 | 0 | 0 | 0 | 0 | - | -
CC(=O)Nc1ccc(C(=O)CSc2nccc(=O)[nH]2)cc1 | 0 | 0 | 0 | 0 | 0 | 0 | - | -
O=[N+]([O-])c1ccc2nc(COCc3nc4ccccc4[nH]3)[nH]c2c1 | 0 | 0 | 0 | 0 | 0 | 0 | - | -
COc1ccc(C(=O)Nc2ccc3c(c2)C(=O)N(C)[C@H]2CC[C@H](CC(=O)NCC4CC4)O[C@@H]2CO3)cc1 | 0 | 0 | 0 | 0 | 0 | 0 | - | -
COC(=O)c1cc(C(C)c2ccccc2O)n2ccccc12 (centres undefined) | 0 | 0 | 0 | 0 | 0 | 0 | - | -
COC(=O)CCC/C=C1/SCC(NC(=O)c2ccccc2)C1O (centres undefined) | 0 | 0 | 0 | 0 | 0 | 0 | - | -
Clc1ccc(OCc2nnc(-c3ccccc3Br)o2)c(Cl)c1 | 0 | 42 | 0 | 0 | 0 | 0 | - | -
Cc1ccccc1OCCCCc1c(C)n[nH]c1C | 0 | 0 | 0 | 0 | 0 | 0 | - | -
Nc1cc(N2CCCCC2)c([N+](=O)[O-])cc1Cl | 0 | 0 | 0 | 0 | 0 | 14 | 0 | 0
O=c1ccc2cc3c([nH]c4ccc(Br)cc43)oc-2c1O | 0 | 0 | 0 | 0 | 10 | 0 | - | -
C[C@@H](Oc1ccccc1)c1nnn(Cc2ccccc2)c1-c1c([C@@H](C)Oc2ccccc2)nnn1Cc1ccccc1 | 0 | 0 | 0 | 0 | 16 | 0 | - | -
CC(c1ccc(O)cc1)c1cn(C)c2ccccc12 (centres undefined) | 0 | 0 | 0 | 0 | 0 | 0 | - | -
COc1ccc(N2C(=O)NC3CC2(C)Oc2ccccc23)cc1 (centres undefined) | 0 | 0 | 0 | 0 | 0 | 15.8 | 0 | 0
CCOC(=O)N1CCN(Cc2nc(-c3ccc(Cl)cc3)no2)CC1 | 0 | 0 | 0 | 0 | 0 | 15 | 0 | 0
O=C(COC(=O)CNC(=O)c1cccs1)Nc1ccc(C(F)(F)F)cc1[N+](=O)[O-] | 0 | 0 | 0 | 0 | 0 | 14.8 | 0 | 0
Cc1cc(=O)n(Cc2ccco2)c(=S)[nH]1 | 0 | 0 | 0 | 0 | 0 | 15.8 | 0 | 0
COc1cc(C=c2c3ccccc3n3c2cc(-c2ccccc2)[n+]3C)cc(OC)c1OC | 0 | 17 | 0 | 0 | 0 | 0 | - | -

Bioassay records (PubChem)
